SENP8 block-1: SENP8 protease inhibitors, primary screen, biochemical, luminescence | Sentrin-specific protease 8 (Homo sapiens), Q96LD8 | purified SENP8, Z-RLRGG-aminoluciferin cleavage | inhibition, % at 10 µM | 330,000 compounds, 1.2% hits; in the data active = inhibition above about 50%
Target sequence (Q96LD8 whole entry, looked up): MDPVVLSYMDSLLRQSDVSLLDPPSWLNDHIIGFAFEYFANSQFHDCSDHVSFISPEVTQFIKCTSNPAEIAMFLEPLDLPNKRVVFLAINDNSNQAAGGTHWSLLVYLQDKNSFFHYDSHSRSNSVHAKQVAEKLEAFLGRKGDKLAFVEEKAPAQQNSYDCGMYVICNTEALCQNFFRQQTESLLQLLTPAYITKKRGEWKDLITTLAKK
SENP1 inh: human SENP1 catalytic domain inhibitors, primary screen, biochemical, FRET, uHTS; Sentrin-specific protease 1 (Homo sapiens), Q9P0U3; recombinant SENP1 catalytic domain, CyPet-SUMO1-YPet FRET cleavage; inhibition, % at 10 µM; 360,000 compounds, 0.21% hits;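 active = inhibition at least 30% at 10 µM, raw YFP signal under a set limit, fluorescence ratio 0.5 to 1.5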;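 also: 0% = enzyme with DMSO and 100% = no enzyme wells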
Target sequence (Q9P0U3 419-644 limits assumed): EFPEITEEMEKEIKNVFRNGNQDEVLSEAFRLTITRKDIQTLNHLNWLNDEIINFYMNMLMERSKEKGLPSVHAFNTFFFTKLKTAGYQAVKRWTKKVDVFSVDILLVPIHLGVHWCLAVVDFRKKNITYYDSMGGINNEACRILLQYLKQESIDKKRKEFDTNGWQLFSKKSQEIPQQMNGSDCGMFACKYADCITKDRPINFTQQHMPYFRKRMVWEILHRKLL
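Test system: hSENP1 catalytic domain, recombinant; Amount: 20 pM final SENP1 enzyme; Medium: Tris pH 8 buffer plus EDTA, NaCl, BME, BSA, NP40, catalase; Schedule: 50 min enzyme reaction, room temperature, light-protected; Technique: FRET fluorescence in CFP and YFP emission channels; Controls: no-enzyme wells low, DMSO-plus-enzyme wells high control.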
SENP7 block: SENP7 protease inhibitors, primary screen, biochemical, luminescence, uHTS; Sentrin-specific protease 7 (Homo sapiens), Q9BQF6; recombinant SENP7, Z-RLRGG-aminoluciferin luminescence, 40 min; inhibition, % at 5 µM; 330,000 compounds, 1.5% hits; AID 434973, 2010;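 active = inhibition above about 50% at the single test dose, limit read from the data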;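 also: plate controls were DMSO with enzyme for no effect and no enzyme buffer wells for full effect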
HSP90 refold inh: HSP90 inhibitors, primary screen, cell lysate, luminescence; AID 1789, 2009; Rabbit reticulocyte lysate, luciferase refolding luminescence, 3 h; Heat shock protein HSP 90 (rabbit reticulocyte lysate; luciferase refolding); inhibition, % at 5.6 µM; 290,000 compounds, 0.91% hits;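 active = inhibition above the screen-wide mean plus 3 SD, computed separately per campaign, cut at about 16% in these data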;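 also: 0% = DMSO wells and 100% = 60 µM geldanamycin wells; inhibitors lower the luminescence because luciferase stays unfolded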
SENP6 block: SENP6 protease inhibitors, primary screen, biochemical, luminescence, uHTS; Sentrin-specific protease 6 (Homo sapiens), Q9GZR1; Recombinant SENP6 catalytic domain, aminoluciferin luminescence; AID 2599, 2010; inhibition, % at 10 µM; 330,000 compounds, 1.8% hits;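 active = inhibition above about 50% at the single tested dose, limit read from the data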;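 also: plate controls were DMSO wells with enzyme for no effect and DMSO wells lacking enzyme for full effect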
SENP8 block-2: human SENP8 protease inhibitors, primary screen, biochemical, fluorescence, Nedd8 protein substrate, uHTS; Sentrin-specific protease 8 (Homo sapiens), Q96LD8; recombinant SENP8; inhibition, % at 20 µM; 360,000 compounds, 0.64% hits; AID 602440, 2012; in the data active = inhibition mostly above about 40%, no sharp cut-off; inactive = mostly below about 27%
SENP8 confirm: SENP8 protease inhibitors, retest, confirmation, biochemical, luminescence, single concentration | AID 488912, 2010 | shares compounds with SENP7 block | 6,200 compounds, 40% hits | inhibition, % at 12.5 µM | Recombinant SENP8, Z-RLRGG-aminoluciferin luminescence, 60 min;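 active = mean inhibition across replicates above about 50%, limit read from the data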
SENP6 confirm: SENP6 protease inhibitors, confirmation, biochemical, luminescence, single concentration; AID 488915, 2010; 6,200 compounds, 58% hits; inhibition, % at 12.5 µM; shares compounds with SENP7 block; recombinant SENP6, Z-RLRGG-aminoluciferin luminescence
SENP7 conf: SENP7 protease inhibitors, retest, confirmation, biochemical, luminescence, single concentration; shares compounds with SENP7 block; recombinant SENP7, Z-RLRGG-aminoluciferin luminescence, 40 min; inhibition, % at 12.5 µM; 6,200 compounds, 69% hits; AID 488917, 2010
Casp3 select: caspase-3 protease inhibitors, confirmation, selectivity assay for SENP inhibitor project, biochemical, single concentration | shares compounds with SENP7 block | purified caspase-3, Z-DEVD-aminoluciferin luminescence, 60 min | inhibition, % at 12.5 µM | 6,200 compounds, 60% hits;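 active = mean inhibition above about 50%, limit read from the data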;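 also: plate controls were enzyme with DMSO for no effect and wells without caspase-3 for full effect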
Target sequence (P42574 28-227 limits assumed): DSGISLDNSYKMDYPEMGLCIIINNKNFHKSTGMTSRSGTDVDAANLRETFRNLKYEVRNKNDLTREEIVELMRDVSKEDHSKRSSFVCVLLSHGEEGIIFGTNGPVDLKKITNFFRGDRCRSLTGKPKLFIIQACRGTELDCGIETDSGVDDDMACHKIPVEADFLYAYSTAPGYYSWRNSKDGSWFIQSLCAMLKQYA
Luc interf: counter-screen for SENP inhibitors: luminescence interference. AID 488919. shares compounds with SENP7 block. inhibition, % at 12.5 µM. Pre-incubated SENP8/Z-RLRGG-aminoluciferin, luciferase luminescence interference. 6,200 compounds, 39% hits;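 active = mean inhibition above about 50% when retested at one dose, limit read from the data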;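 also: plate controls were DMSO wells with completed reaction for no effect and substrate without enzyme for full effect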
Numbers without * were called inactive; i = inactive; . = not tested or not shown. Only some compounds are listed: those with a hit (about 2.9% of all), similar ones and a draw of the others.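 The calls were made as follows, unless noted: active = mean inhibition above about 50% in the one-dose retest (limit read from the data); inactive = the rest.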

SMILES | SENP8 block-1 | SENP1 inh | SENP7 block | HSP90 refold inh | SENP6 block | SENP8 block-2 | SENP8 confirm | SENP6 confirm | SENP7 conf | Casp3 select | Luc interf
CCC(C)(C)c1ccc2c(c1)C(=O)c1ccccc1C2=O | 79.0* | 1.1 | 76.8* | -3.6 | 93.0* | 13.7 | 10.2 | 83.5* | 86.5* | 95.5* | 79.9*
Cc1[nH]nc(N=Cc2c(O)n(C)c(=O)n(C)c2=O)c1-c1ccccc1 | -0.9 | . | 0.3 | . | -6.5 | . | . | . | . | . | .
O=C(Nc1ccc(C(=O)N2CCOCC2)cc1)c1ccccc1Cl | . | 1.5 | . | . | . | 13.8 | . | . | . | . | .
COc1cccc(/C=N/NC(=O)CNC(=O)/C=C\c2ccccc2)c1O | 10.2 | -3.1 | 13.8 | -1.0 | 8.8 | -72.0 | . | . | . | . | .
Cc1cccc(C(=O)NNC(=O)c2ccc(Cl)cc2)c1O | 29.5 | 2.0 | 30.7 | -0.8 | 54.7* | 1.0 | 52.3* | 47.9 | 77.3* | 71.1* | 62.2*
CC(C)(C)OC(=O)C[C@H]1C/C=C\C[C@H](CC(=O)NCCO)C(=O)NCCOC1=O | -5.1 | 1.3 | 4.7 | . | 1.8 | 9.7 | . | . | . | . | .
C(=N\Nc1nc2ccccc2s1)/c1ccccn1 | 96.7* | . | 99.9* | 85.6* | 97.2* | . | 99.9* | 100.9* | 103.9* | 99.3* | 40.5
O=C(Nc1ccc2c(c1)OCCO2)c1coc2ccccc2c1=O | 86.3* | -50.3 | 98.5* | 5.1 | 98.0* | -225.5 | 86.2* | 85.0* | 92.4* | 70.7* | 14.5
CCN(CC)C(=O)Oc1ccc2c(=O)c(-c3ccccc3)coc2c1 | 53.5* | 1.4 | 70.6* | -3.5 | 81.2* | 0.0 | 17.6 | 25.2 | 54.2* | 57.3* | 20.6
O=[N+]([O-])c1cc([N+](=O)[O-])c2nonc2c1Nc1ccccc1O | 8.1 | -13.5 | 20.1 | 6.4 | 26.0 | 22.2 | . | . | . | . | .
COc1ccc(C(=O)Nc2ccc3ccccc3n2)cc1OC | -7.0 | 0.6 | 1.1 | -3.3 | 11.9 | -43.2 | . | . | . | . | .
Cc1ccc2nc(N3C(=O)CNC3=S)sc2c1 | 91.3* | -38.8 | 89.0* | 10.0 | 94.2* | -26.2 | -8.3 | 92.5* | 100.3* | 94.6* | 27.2
Cc1ccccc1-c1nnc(SCC(=O)N(C)c2c(N)n(Cc3ccccc3)c(=O)[nH]c2=O)n1C | 5.6 | 0.5 | -6.5 | . | -19.0 | 15.5 | . | . | . | . | .
COC(=O)c1sccc1N/N=C/c1cccc(OC)c1O | 92.2* | -3.1 | 98.7* | 1.3 | 93.9* | -402.1 | 7.7 | 78.1* | 86.6* | 69.9* | 30.6
COc1ccc(/C=N/Nc2nc(=O)[nH]nc2C)cc1[N+](=O)[O-] | -10.9 | 1.9 | 15.7 | -4.2 | 22.6 | 22.6 | . | . | . | . | .
Cc1ccc2[nH]c3c(c2c1)CN(C(=O)CN1CCCc2ccccc21)CC3 | 36.3 | -20.6 | 33.7 | 9.6 | 94.6* | -14.2 | -8.7 | -5.6 | -7.3 | 2.2 | 1.2
Cc1cc(C)n(CCC(=O)Nc2ccc3c(c2)OCCO3)n1 | -12.9 | 1.4 | -3.0 | 0.7 | 0.2 | 5.8 | . | . | . | . | .
COc1ccc2c(=O)c(-c3ccccc3)coc2c1 | 74.7* | -1.0 | 80.2* | 4.1 | 78.7* | 2.6 | 40.4 | 72.7* | 92.6* | 84.0* | 33.9
O=C(Nc1ccc(OC(F)(F)F)cc1)Nc1cccc([N+](=O)[O-])c1 | 28.2 | 2.6 | 24.4 | 1.4 | 56.1* | 13.9 | 7.9 | 25.6 | 71.9* | 5.6 | -0.2
Cc1ccccc1NC(=O)N(O)C1(C#N)CCCCC1 | . | 0.0 | . | . | . | 16.8 | . | . | . | . | .
Cc1ccc(C2CCN(C(=O)Nc3ccc(F)cc3)C2)cc1 (stereo not drawn) | -5.0 | 2.4 | 3.8 | -6.8 | 60.9* | 12.4 | 9.4 | 1.3 | 13.0 | 17.7 | 12.2
O=C(N/N=C\c1ccc([N+](=O)[O-])s1)c1cncc(Br)c1 | 8.8 | -2.4 | 15.0 | 5.1 | 69.7* | 36.9 | -0.5 | 18.7 | -7.0 | 3.7 | 3.5
Nc1nc(-c2ccc3c(c2)OCCO3)cs1 | -9.1 | 1.2 | 2.8 | 1.0 | 31.2 | 9.2 | . | . | . | . | .
CN(C)c1ccc2nc3ccc(=O)cc-3sc2c1 | . | 10.6 | . | . | . | -4.4 | . | . | . | . | .
COCCNC(=O)C1(C)CCCN(Cc2cc(C(F)(F)F)ccc2Cl)C1 (stereo not drawn) | . | 2.1 | . | . | . | 9.6 | . | . | . | . | .
SMILES | SENP8 block-1 | SENP1 inh | SENP7 block | HSP90 refold inh | SENP6 block | SENP8 block-2 | SENP8 confirm | SENP6 confirm | SENP7 conf | Casp3 select | Luc interf
COc1ccc(S(=O)(=O)N2CCOCC2)cc1NC(=O)COC(=O)c1ccc([N+](=O)[O-])s1 | 67.3* | 1.5 | 32.6 | . | 53.3* | 37.1 | -6.1 | 82.6* | 35.0 | 3.2 | 3.2
C(=N\Nc1ccccc1)/c1nc2ccccc2s1 | 58.5* | -49.4 | 75.4* | -1.1 | 36.0 | 6.1 | -18.5 | 12.4 | 82.1* | 28.0 | -4.1
COc1cccc(/C=N/NC(=O)c2ccoc2C)c1O | 87.4* | -1.4 | 94.5* | 6.8 | 91.5* | -43.1 | 93.0* | 93.3* | 100.2* | 96.6* | 39.9
COC(=O)/C=C1/S/C(=N/NC(=O)c2ccc(OC)cc2)NC1=O | -7.1 | 4.4 | 5.1 | -2.5 | -8.8 | 12.6 | . | . | . | . | .
Cc1ccc(C)c(N=Nc2nc3ccccc3n2C)c1 | 64.6* | 4.4 | 86.6* | 10.9 | 78.9* | 20.7 | 90.2* | 83.8* | 99.5* | 63.4* | 93.6*
CC(C)[C@H](NC(=O)[C@@H]1Cc2c([nH]c3ccccc23)C2c3ccccc3C(=O)N21)C(=O)N1CCC[C@@H]1C(=O)O (stereo partly drawn) | 4.9 | -92.2 | -1.2 | -0.6 | -1.6 | -20.8 | . | . | . | . | .
O=c1[nH]c2ccc(S(=O)(=O)N3CCN(c4ccc(F)cc4)CC3)cc2o1 | 54.8* | 3.6 | 0.9 | -1.9 | 13.9 | 4.5 | 6.3 | 6.0 | -7.3 | -6.2 | -2.3
